Experimental data taken from article PMC11352836 (Science Advances, 2024).
Values belong to the compound of their own block, whether it stands above or below them. Peptide text beside a SMILES is read from it. * marks the point of attachment. Cbz = O=C(OCc1ccccc1)*

How the values were obtained:
[1] = tested on: xenograft leukemia models; conditions: cited from earlier work
[2] = biological target: T1, ENL (Homo sapiens, UniProt Q03111); format: cell-based; conditions: MV4;11 cells pretreated 1 hour, then 100 nM MS41 for 2 hours
T1 sequence (Q03111 1-559): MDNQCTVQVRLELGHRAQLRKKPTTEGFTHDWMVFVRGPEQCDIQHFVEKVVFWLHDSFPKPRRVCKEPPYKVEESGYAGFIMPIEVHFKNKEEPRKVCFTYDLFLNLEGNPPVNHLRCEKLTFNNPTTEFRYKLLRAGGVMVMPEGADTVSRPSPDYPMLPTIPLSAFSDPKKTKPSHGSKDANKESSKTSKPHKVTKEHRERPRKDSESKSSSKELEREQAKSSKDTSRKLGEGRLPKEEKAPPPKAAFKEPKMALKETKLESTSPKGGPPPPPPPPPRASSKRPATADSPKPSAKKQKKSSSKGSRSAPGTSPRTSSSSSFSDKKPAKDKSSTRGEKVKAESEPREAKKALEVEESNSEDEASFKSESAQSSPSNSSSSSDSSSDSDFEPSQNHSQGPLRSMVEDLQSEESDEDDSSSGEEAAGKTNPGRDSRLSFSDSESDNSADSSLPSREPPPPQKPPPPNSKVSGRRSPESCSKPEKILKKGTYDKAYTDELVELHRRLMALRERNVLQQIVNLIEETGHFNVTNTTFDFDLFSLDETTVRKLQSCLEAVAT
Outline: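 MV4;11 cells were pretreated 1 h with graded concentrations of a YEATS-domain ligand, a VHL ligand, proteasome inhibitor MG132, or neddylation inhibitor MLN4924, then given 100 nM test compound for 2 h. Separately, control-sgRNA or VHL-sgRNA MV4;11 cells got graded test compound for 24 h. ENL and VHL were read by immunoblot.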

[3] = cited from earlier work
[4] = tested on: ENL; conditions: cited from earlier work
[5] = tested on: IKZF1; conditions: cited from earlier work
[6] = tested on: MV4;11 cells; assay: Drug synergy test, MS41 with doxorubicin; format: cell-based, human; conditions: MV4;11, cotreatment, 6 days
Outline: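 MV4;11 cells were given DMSO, test compound, doxorubicin, or the combination at graded concentrations for 6 days. Viability was read by CellTiter-Glo luminescence.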

[7] = tested on: KASUMI1 cells; assay: Colony formation assay; format: cell-based, human; conditions: KASUMI1, 100 nM, 10 days
[8] = tested on: RS4;11 cells; assay: Cell viability assay; format: cell-based, human; conditions: RS4;11, 6 days
[9] = tested on: MV4;11 cells; assay: Cell viability assay; format: cell-based, human; conditions: MV4;11, 6 days
[10] = tested on: HEK293 cells; assay: RT-qPCR of HOXA11 and HOXA13 in HEK293 cells expressing ENL mutants; format: cell-based, human; conditions: HEK293 stable cells, 100 nM, 72 hours
Outline: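 HEK293 stable lines expressing ENL mutants were treated with DMSO, 100 nM test compound or 100 nM controls for 72 h. HOXA11 and HOXA13 mRNA was measured by RT-qPCR in three independent experiments, reported as mean ± SEM with Student's t test.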

[11] = biological target: T2, ENL YEATS domain (Homo sapiens, UniProt Q03111); assay: AlphaScreen assay, ENL YEATS-H3K9ac interaction; format: binding
T2 sequence (Q03111 1-145): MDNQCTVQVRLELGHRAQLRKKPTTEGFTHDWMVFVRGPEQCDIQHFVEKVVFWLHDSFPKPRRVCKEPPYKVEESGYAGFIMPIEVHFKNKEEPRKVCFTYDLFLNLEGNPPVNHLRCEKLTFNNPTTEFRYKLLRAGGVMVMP

[12] = tested on: SEMK2 cells; assay: Cell viability assay; format: cell-based, human; conditions: SEMK2, 6 days
[13] = tested on: MV4;11 cells; assay: RT-qPCR of ENL target genes and ENL in MV4; format: cell-based, human; conditions: MV4;11, 24 hours
[14] = tested on: MV4;11 cells; assay: RNA-seq analysis in MV4; format: cell-based, human; conditions: MV4;11, 6 and 24 hours
[15] = tested on: MV4;11 cells; assay: MS-based global quantitative; format: cell-based, human; conditions: MV4;11, 100 nM, 2 or 6 hours; cutoff P value <0.05 and fold change >1.5
Outline: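 MV4;11 cells (10^6 per sample, three biological replicates) were exposed to 100 nM test compound or DMSO for 2 or 6 h. Pellets were solubilised in 8 M urea/50 mM Tris pH 8.0, reduced with 5 mM DTT and alkylated with 15 mM iodoacetamide. After fourfold dilution, samples were digested with trypsin (1:100, overnight, RT), desalted on C18 and analysed by nanoLC-MS. Proteins with ≥2 razor+unique peptides were compared by two-sample t test.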

[16] = tested on: MV4;11 cells; assay: Cell cycle and apoptosis assay; format: cell-based, human; conditions: MV4;11, 100 nM
Outline: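 Cells were harvested at set time points. For cell cycle, cells in HBSS/2% FBS were fixed with dropwise ice-cold 70% ethanol and stained with DAPI. For apoptosis, cells were PBS-washed at 1×10^6 cells/ml in binding buffer, stained with FITC-annexin V plus propidium iodide for 15 min at RT, and run on flow cytometry within 1 h.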

[17] = biological target: T1, ENL; assay: Endogenous ENL degradation by immunoblotting in human leukemia cell lines; format: cell-based; conditions: MV4;11 cells; 1 nM to 10 μM, 6 and 24 hours
Outline: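 MV4;11 and Jurkat cells were treated with DMSO or graded test-compound concentrations for 6 or 24 h. Cells were lysed in Tris/250 mM NaCl/0.5% Triton X-100/glycerol buffer with DTT and protease inhibitors. Bradford-equalised lysates were immunoblotted for ENL, with β-actin as loading control.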

Compound: C[C@H]1CCCN1Cc1cc2cnc(NC(=O)c3ccc4c(cnn4C)c3)cc2[nH]1 [TDI-11055]
in vivo efficacy [1]: in vivo efficacy in xenograft leukemia models

Compound: Cc1ncsc1-c1ccc(CNC(=O)[C@@H]2C[C@@H](O)CN2C(=O)[C@@H](NC(=O)CCOCCNC(=O)c2ccc3c(c2)[C@H](NC(=O)c2cc(-c4ccc(C(=O)N(C)C)c(O)c4)on2)CC3)C(C)(C)C)cc1 [compound 1]
antitumor activity [3]: exhibiting antitumor activity

Compound: O=C(COc1cccc2c1C(=O)N(C1CCC(=O)NC1=O)C2=O)NCCOCCOCCNS(=O)(=O)Nc1cccc(-c2cn3cc(C(=O)NC4CCC4)ccc3n2)c1 (centres unmarked) [SR-1114]
ENL depletion [4]: able to induce ENL depletion
IKZF1 degradation (off-target) [5]: concurrent degradation of IKZF1

Compound: COc1cccc2c1C(=O)c1c(O)c3c(c(O)c1C2=O)C[C@@](O)(C(=O)CO)C[C@@H]3O[C@H]1C[C@H](N)[C@H](O)[C@H](C)O1 [doxorubicin]
interaction of MS41 and doxorubicin (Bliss independence model) [6]: strong synergistic effect

The next lines start with results.

effect of pretreatment on MS41-mediated ENL degradation [2]: effectively blocked
Compound: CC(C)C[C@@H](C=O)NC(=O)[C@H](CC(C)C)NC(=O)[C@H](CC(C)C)NC(=O)OCc1ccccc1 [MG132] (Cbz-Leu-Leu-Leu-aldehyde)

effect of pretreatment on MS41-mediated ENL degradation [2]: hindered MS41-mediated ENL degradation
Compound: Cc1ncsc1-c1ccc(CNC(=O)[C@@H]2C[C@@H](O)CN2C(=O)[C@@H](NC(=O)C2(C#N)CC2)C(C)(C)C)cc1 [VH298]

effect of pretreatment on MS41-mediated ENL degradation [2]: effectively blocked
Compound: NS(=O)(=O)OC[C@@H]1C[C@@H](n2ccc3c(N[C@H]4CCc5ccccc54)ncnc32)C[C@@H]1O [MLN4924]

IC50 [11]: 117 nM
Compound: Cc1ncsc1-c1ccc([C@H](C)NC(=O)[C@H]2C[C@H](O)CN2C(=O)[C@@H](NC(=O)CCCCCCCCCNC(=O)c2ccc3c(c2)[C@H](NC(=O)c2cc(-c4ccc(C(=O)N(C)C)c(O)c4)on2)CC3)C(C)(C)C)cc1 [MS41N]
clonogenic potential (colony formation) [7]: but not MS41N or PFI-6
cell growth suppression [8]: did not suppress cell growth
cell growth suppression [9]: did not suppress cell growth
HOXA11 and HOXA13 gene expression induced by ENL mutants [10]: had no or only minor effects on HOXA11 and HOXA13 gene expression
cell growth suppression [12]: did not suppress cell growth
mRNA levels of ENL (RT-qPCR) [13]: did not affect mRNA levels of ENL
changes in gene expression (RNA-seq) [14]: did not induce substantial changes in gene expression
proteome-wide selectivity (change in protein abundance) [15]: did not substantially alter the abundance of any proteins
apoptosis [16]: had no such effects
cell cycle profile [16]: had no such effects
endogenous ENL protein degradation (immunoblot) [17]: did not induce ENL degradation, even at 10 μM
